Tests used:
Hepatitis C virus [1] = assay: Antiviral activity against HCV1b infected in human Huh-7 cells assessed as inhibition of viral RNA replication after 96 hrs by ELISA assay in presence of 10% fetal calf serum; type: functional, organism-based, Hepacivirus hominis; settings: genotype 1b, Huh-7, 96 h
Hepatitis C virus [2] = assay: Inhibition of HCV1b NS5B delta21 polymerase after 1 hr; type: single protein, Hepatitis C virus subtype 1b
Method in brief: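 Enzyme inhibition IC50 measured on genotype 1b HCV NS5B polymerase truncated by 21 C-terminal residues (ΔC21).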

Hepatitis C virus [3] = assay: Antiviral activity against HCV1b infected in human Huh-7 cells assessed as inhibition of viral RNA replication after 96 hrs by ELISA assay in presence of 50% normal human serum; type: functional, organism-based, Hepacivirus hominis; settings: genotype 1b, Huh-7, 96 h
[4] = Fraction unbound in human plasma; type: ADME, cell-free
Hepatitis C virus [5] = assay: Ratio of EC50 for HCV1b to EC50 for HCV1b in presence of 50% normal human serum; type: functional, Hepacivirus hominis, genotype 1b
[6] = Ratio of drug level in liver to plasma in Sprague-Dawley rat liver at 3 mg/kg, po after 6 hrs; type: ADME, organism-based; design: dose 3 mg/kg, route oral
Method in brief: (§1)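 Sprague-Dawley rats (n = 3) received the compound as its TFA salt in DMSO/PEG400/water 20%/60%/20%, as a single iv dose of 3 mg/kg or a single oral dose of 3 mg/kg. Liver tissue and plasma concentrations were measured 6 h after the oral dose.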

[7] = Clearance in Sprague-Dawley rat at 3 mg/kg, iv; type: ADME, organism-based; design: dose 3 mg/kg, route intravenous; settings: in vivo; method in brief: as §1
[8] = Half life in Sprague-Dawley rat at 3 mg/kg, iv; type: ADME, organism-based; design: dose 3 mg/kg, route intravenous; settings: in vivo; method in brief: as §1
[9] = Volume of distribution in Sprague-Dawley rat at 3 mg/kg, iv; type: ADME, organism-based; design: dose 3 mg/kg, route intravenous; settings: in vivo
Method in brief: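 Sprague-Dawley rats (n = 3) received a single 3 mg/kg iv dose, given as the TFA salt, in DMSO/PEG400/water 20%/60%/20%. Plasma clearance, half-life and volume of distribution were derived.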

[10] = Cmax in Sprague-Dawley rat at 3 mg/kg, po; type: ADME, organism-based; design: dose 3 mg/kg, route oral; settings: in vivo; method in brief: as §1
[11] = AUC in Sprague-Dawley rat at 3 mg/kg, po; type: ADME, organism-based; design: dose 3 mg/kg, route oral; settings: plasma
Method in brief: (§2)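 Single-dose rat PK with the compound given as its TFA salt to Sprague-Dawley rats (n = 3) in DMSO/PEG400/water 20%/60%/20%. Dosing was 3 mg/kg iv and 3 mg/kg po.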

[12] = Oral bioavailability in Sprague-Dawley rat at 3 mg/kg; type: ADME, organism-based; settings: in vivo; method in brief: as §2
[13] = Drug level in Sprague-Dawley rat liver at 3 mg/kg, po after 6 hrs; type: ADME, organism-based; design: dose 3 mg/kg, route oral; settings: read-out: Drug uptake; method in brief: as §1
[14] = Intrinsic clearance in rat liver microsomes assessed per mg of protein; type: ADME, Microsome
[15] = Intrinsic clearance in dog liver microsomes assessed per mg of protein; type: ADME, Canis lupus familiaris, Microsome
[16] = Intrinsic clearance in human liver microsomes assessed per mg of protein; type: ADME, Microsome

SMILES | EC50 (Hepatitis C virus [1]) | IC50 (Hepatitis C virus [2]) | EC50 (Hepatitis C virus [3]) | Ratio EC50 (Hepatitis C virus [5]) | further results
CN(C)C(=O)CNC1COc2ccccc2-c2c(C3CCCCC3)c3ccc(C(=O)O)cc3n2C1 (racemic) | 766 nM | 51 nM | > 5000 nM | – | –
COCCNC1COc2ccccc2-c2c(C3CCCCC3)c3ccc(C(=O)O)cc3n2C1 (racemic) | 2480 nM | 63 nM | – | – | –
CN1CCN(C2COc3ccccc3-c3c(C4CCCCC4)c4ccc(C(=O)O)cc4n3C2)CC1 (racemic) | 120 nM | 10 nM | 361 nM | – | –
CCN(CC)C1CCN(C(=O)Cn2c(-c3ccc(Cl)cc3)c(C3CCCCC3)c3ccc(C(=O)O)cc32)CC1 | – | 48 nM | – | – | Kp at 6 h [6]: 16
O=C(O)c1ccc2c(C3CCCCC3)c3n(c2c1)CCCc1ccccc1-3 | 10400 nM | 35 nM | – | – | –
CC(C)N1CC2(COc3ccccc3-c3c(C4CCCCC4)c4ccc(C(=O)O)cc4n3C2)C1 | 338 nM | 30 nM | 590 nM | – | –
NCCNC1COc2ccccc2-c2c(C3CCCCC3)c3ccc(C(=O)O)cc3n2C1 (racemic) | 591 nM | 12 nM | 1700 nM | 4 | –
O=C(O)c1ccc2c(C3CCCCC3)c3n(c2c1)CCCOc1ccccc1-3 | 2740 nM | 42 nM | – | – | –
CN(CCN1CCOCC1)C1COc2ccccc2-c2c(C3CCCCC3)c3ccc(C(=O)O)cc3n2C1 (racemic) | 90 nM | 10 nM | 312 nM | – | –
CNC1COc2ccccc2-c2c(C3CCCCC3)c3ccc(C(=O)O)cc3n2C1 (racemic) | 1030 nM | 51 nM | 4980 nM | – | –
CN(C)CC(=O)NC1COc2ccccc2-c2c(C3CCCCC3)c3ccc(C(=O)O)cc3n2C1 (racemic) | 170 nM | 47 nM | 1430 nM | – | –
CN1CCC(NC2COc3ccccc3-c3c(C4CCCCC4)c4ccc(C(=O)O)cc4n3C2)CC1 (racemic) | 224 nM | 21 nM | 1130 nM | 4 | –
CC(C)N1CC[C@H](N2CCn3c(c(C4CCCCC4)c4sc(C(=O)O)cc43)-c3ccccc3C2)C1 | 150 nM | 19 nM | – | – | –
CNCCN(C)C1COc2ccccc2-c2c(C3CCCCC3)c3ccc(C(=O)O)cc3n2C1 (racemic) | 83 nM | 9 nM | 550 nM | – | –
CN(CCN1CCCC1)C1COc2ccccc2-c2c(C3CCCCC3)c3ccc(C(=O)O)cc3n2C1 (racemic) | 99 nM | 11 nM | 335 nM | – | –
CN1CCN(CCN(C)C2COc3ccccc3-c3c(C4CCCCC4)c4ccc(C(=O)O)cc4n3C2)CC1 (racemic) | 66 nM | 8 nM | 581 nM | 9 | fraction unbound [4]: 0.011
CN(C)CC(=O)N(C)C1COc2ccccc2-c2c(C3CCCCC3)c3ccc(C(=O)O)cc3n2C1 (stereo not drawn) | 73 nM | 31 nM | 743 nM | 10 | fraction unbound [4]: 0.005

More lines, main results first:

EC50 (Hepatitis C virus [1]) | IC50 (Hepatitis C virus [2]) | SMILES | EC50 (Hepatitis C virus [3]) | Ratio EC50 (Hepatitis C virus [5]) | further results
73 nM | 15 nM | CN(C)CCN(C)C1COc2ccccc2-c2c(C3CCCCC3)c3ccc(C(=O)O)cc3n2C1 (racemic) | 313 nM | – | fraction unbound [4]: 0.027
29 nM | 4 nM | COc1ccc2c(c1)[C@H]1[C@@H](CCN1CCN(C)C)Cn1c-2c(C2CCCCC2)c2ccc(C(=O)O)cc21 | – | – | –
338 nM | 35 nM | CN(C)CCN(C)[C@@H]1COc2ccccc2-c2c(C3CCCCC3)c3ccc(C(=O)O)cc3n2C1 | 1680 nM | 3 | –
78 nM | 19 nM | CN(C)CCO[C@@H]1COc2ccccc2-c2c(C3CCCCC3)c3ccc(C(=O)O)cc3n2C1 | 493 nM | 6 | –
258 nM | 17 nM | CN(C)CCCNC1COc2ccccc2-c2c(C3CCCCC3)c3ccc(C(=O)O)cc3n2C1 (racemic) | 1370 nM | 4 | –
570 nM | 32 nM | CN(C)C1COc2ccccc2-c2c(C3CCCCC3)c3ccc(C(=O)O)cc3n2C1 (racemic) | 2110 nM | 4 | –
173 nM | 32 nM | CN(C)CCNC1COc2ccccc2-c2c(C3CCCCC3)c3ccc(C(=O)O)cc3n2C1 (racemic) | 856 nM | 4 | clearance [7]: 21 mL/min/kg; half-life [8]: 3 h; Vd [9]: 3.2 L/kg; Cmax [10]: 300 nM; AUC [11]: 0.9 µM·h; bioavailability [12]: 20%; concentration at 6 h [13]: 1300 nM; microsomal CLint [14]: 7 µL/min/mg; microsomal CLint [15]: 7 µL/min/mg; microsomal CLint [16]: 5 µL/min/mg; Kp at 6 h [6]: 21
80 nM | 4 nM | CN(C)CCN1CC2(COc3ccccc3-c3c(C4CCCCC4)c4ccc(C(=O)O)cc4n3C2)C1 | 454 nM | – | –
138 nM | 34 nM | CC(C)N(CCN(C)C)C1COc2ccccc2-c2c(C3CCCCC3)c3ccc(C(=O)O)cc3n2C1 (racemic) | 1200 nM | 7 | –
432 nM | 72 nM | CN(C)CCO[C@H]1COc2ccccc2-c2c(C3CCCCC3)c3ccc(C(=O)O)cc3n2C1 | 1410 nM | – | –
– | 27 nM | CN(C)CCN1CCn2c(c(C3CCCCC3)c3ccc(C(=O)O)cc32)-c2ccccc2C1 | – | – | clearance [7]: 61 mL/min/kg; half-life [8]: 1.6 h; Vd [9]: 5.1 L/kg; Cmax [10]: 200 nM; AUC [11]: 0.7 µM·h; concentration at 6 h [13]: 640 nM; microsomal CLint [14]: 100 µL/min/mg; microsomal CLint [15]: 26 µL/min/mg; microsomal CLint [16]: 5 µL/min/mg
153 nM | 11 nM | CCN(CCN(C)C)C1COc2ccccc2-c2c(C3CCCCC3)c3ccc(C(=O)O)cc3n2C1 (racemic) | 1030 nM | 7 | –

Source: ChEMBL document CHEMBL1649090, “Discovery of (7R)-14-cyclohexyl-7-{[2-(dimethylamino)ethyl](methyl) amino}-7,8-dihydro-6H-indolo[1,2-e][1,5]benzoxazocine-11-carboxylic acid (MK-3281), a potent and orally bioavailable finger-loop inhibitor of the hepatitis C virus NS5B polymerase” (J Med Chem, 2011)
